Screens deposited in PubChem BioAssay by several laboratories.
b-catenin transl = modulators of beta-catenin nuclear translocation; HeLa beta-catenin nuclear translocation, immunofluorescence imaging; nuclear translocation activity, % at 5 µM; 190,000 compounds, 0.3% hits; AID 1665;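 active means nuclear translocation activity above 50% at 5 µM, with a well cell count of 50 or more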;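 further: per-cell ratio of nuclear to cytoplasmic median beta-catenin stain intensity; plate controls were DMSO negative control for no effect and GSK-3 inhibitor IX positive control for full effect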
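Test system: human HeLa cells, endogenous beta-catenin. Times: 24 h compound exposure, 37°C. Measured by: beta-catenin immunofluorescence imaging with DAPI.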
STAT3 inh-1 = reduces IL-6 driven STAT3 reporter signal | inhibition, % at 5.5 µM | U3A cells, IL-6 STAT3-luciferase reporter, luminescence; host cell line lacks STAT1 | 190,000 compounds, 0.89% hits;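 active means inhibition above the mean inhibition across all screened compounds plus 3 SD, cut at about 44% in these data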;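 further: 0% = DMSO only wells and 100% = 100 µM nifuroxazide control wells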
STAT1 blocker = inhibitors of IFN-gamma induced STAT1 signaling. NIH 3T3 STAT1-luciferase reporter, luminescence. inhibition, % at 5.5 µM. 200,000 compounds, 0.35% hits. AID 920;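 active means inhibition above a set limit, the mean inhibition across all tested compounds plus 3 SD, cut at about 34% in these data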;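 further: 0% = IFN-gamma with DMSO and 100% = IFN-gamma with 300 µM nifuroxazide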
STAT3 activator = activators of IL-6 induced STAT3 signaling. U3A cells, IL-6 STAT3-luciferase reporter, luminescence; 100% = signal with IL-6 EC80 alone. 190,000 compounds, 0.91% hits. activation (% of control), % at 5.6 µM;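 active means activation above the screen-wide mean of compound activation plus 3 SD, cut at about 130% in these data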;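 further: 0% = background luminescence of wells with medium and substrate only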
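Material: human STAT1-deficient U3A cells with stable STAT3-luciferase reporter / Probe or stimulus: IL-6 stimulus at 33 ng/mL final / Schedule: 1 h compound pre-exposure, 6 h IL-6 stimulation, 37 °C / Technique: luminescence / Read-out basis: percent of IL-6-only median luminescence / Control set: IL-6-only high control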
MT stabilizer = microtubule stabilization, imaging screen; 200,000 compounds, 0.83% hits; % tubulin-high responders, % at 10 µM; HeLa tubulin immunostaining HCS, 24 h; share of cells brighter than vehicle mean+2SD;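 active means plate Z-score above 3 for both tubulin-high and condensed-nucleus cell shares, with cell loss under 80%, at 10 µM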;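 further: anti alpha tubulin signal scored within the nucleus-defined area of each cell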
STAT3 inh-2 = confirmation of STAT3 signaling inhibitors. shares compounds with STAT3 inh-1. U3A cells, IL-6 STAT3 luciferase reporter, luminescence; cell line lacks STAT1. inhibition, % at 5.7 µM. 1,200 compounds, 45% hits. AID 1265;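 active means inhibition above the hit cutoff computed for the primary STAT3 screen, cut at about 44% in these data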;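 further: 0% = IL-6 plus DMSO and 100% = IL-6 plus nifuroxazide control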
NFkB inh STAT3ct = NF-kappaB inhibition in STAT3 inhibitor counter-screen; shares compounds with STAT3 inh-1; HEK293T NF-kB luciferase reporter, TNF-alpha induced; inhibition, % at 5.7 µM; 1,200 compounds, 36% hits;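 active means inhibition above the mean of solvent-only control wells plus 3 SD, cutoff set per campaign, cut at about 13% in these data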;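 further: 0% = TNF-alpha with DMSO and 100% = TNF-alpha with MG high control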
STAT1 inh 2 = STAT1 inhibition in STAT3 inhibitor counter-screen; AID 1317; shares compounds with STAT3 inh-1; 1,200 compounds, 27% hits; NIH 3T3 STAT1-luciferase reporter, IFN-gamma induced, luminescence; inhibition, % at 5.7 µM;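 active means inhibition above the mean plus 3 SD of solvent-only control wells, limit set per screening run, cut at about 16% in these data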;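 further: 0% = DMSO with IFN-gamma and 100% = nifuroxazide control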
Active calls of the source: *; x = no result given. Compounds with a hit are over-represented: about 2.4% of the library has one in this group of screens.

SMILES	b-catenin transl	STAT3 inh-1	STAT1 blocker	STAT3 activator	MT stabilizer	STAT3 inh-2	NFkB inh STAT3ct	STAT1 inh 2
COc1ccc(C(=O)OCC(=O)Nc2sccc2C(N)=O)cc1OC	0	x	x	x	x	x	x	x
Cc1[nH]nc2c1C1(CCN(C(=O)OCc3ccccc3)CC1)C(C#N)=C(N)O2	-1	49*	13	63	3	21	-6	-3
COc1cc(CN2CCN(c3cccc(Cl)c3)CC2)cc(OC)c1OC	-2	8	-6	96	46*	x	x	x
CN1CCN(CC(=O)Nc2nc3c(s2)CCCC3)CC1	0	x	x	x	x	x	x	x
Cc1nn(-c2ccc(Cl)cc2)c2sc(C(=O)N3CCN(C(=O)c4ccco4)CC3)cc12	-2	x	x	x	x	x	x	x
CCOc1ccc(NS(=O)(=O)c2cnc(Cl)c(Cl)c2)cc1	4	-8	-3	105	16*	x	x	x
Cc1cc(C(=O)Cn2nnc3ccccc3c2=O)c(C)n1Cc1cccs1	-1	46*	19	66	2	-1	-24	-98
Cc1cc(/C=C2/SC(=S)N(c3cccc(C(F)(F)F)c3)C2=O)c(C)n1-c1cccnc1	x	78*	28	34	3	84*	33*	31*
O=[N+]([O-])c1ccc(-c2ccc(/C=N/Nc3nc(N4CCCCC4)nc(N4CCCCC4)n3)o2)cc1	-2	-4	-7	106	5	x	x	x
C=CCOc1c(/C=N\NC(N)=O)cccc1OC	0	x	x	x	x	x	x	x
O=c1[nH]c(Nc2nc3ccccc3o2)nc2c1CCCC2	14	69*	11	47	3	29	-2	-13
CC1(C)Cc2nc3oc4c(NCCCN5CCOCC5)ncnc4c3cc2CO1	-3	x	x	x	x	x	x	x
Cc1ccc(-n2cc(C(=O)c3ccccc3O)cn2)cc1	x	79*	12	38	4	34	37*	-97
Cc1c(NC(=O)CSc2nc(-c3ccco3)cc(C(F)(F)F)n2)c(=O)n(-c2ccccc2)n1C	0	-1	-8	103	4	x	x	x
CCC(=O)Nc1ccc2oc(-c3cccc(C)c3)nc2c1	x	64*	-3	50	1	25	-19	-110
N#CC1=C(SCC(=O)c2ccccc2)NC2=C(C(=O)CCC2)C1c1ccco1 (stereo unspecified)	171*	-13	-63	114	34	x	x	x
O=C(Nc1ccc(Cl)cn1)c1cc2ccccc2o1	x	6	-27	99	1	x	x	x
CCN(CC(=O)Nc1ccc(C(C)=O)cc1)CC(=O)Nc1ccccc1C(F)(F)F	0	8	3	98	2	x	x	x
CCc1nnc(NC(=O)CSc2nnc(-c3ccncc3)n2C)s1	3	-9	-2	109	4	x	x	x
CCN(C(=O)c1ccc(C(C)(C)C)cc1)c1nnc(Cn2nnc3ccccc32)s1	-2	86*	22	27	8	85*	31*	15
CCCCN(C)C(=O)c1cc2cc3ccc(OC)cc3nc2s1	-2	50*	-15	62	3	17	-18	-106
COc1c(C)cc(NC(=O)c2ccc3c(c2)NC(=O)CO3)cc1C	0	45*	5	64	3	30	-2	0
Cc1c(C(=O)Nc2ccccc2)csc1-c1ccccc1	3	55*	-37	54	3	33	-22	-111
CCn1c(SCC(=O)N2CCN(c3ccccc3)CC2)nnc1-c1c[nH]c2ccccc12	-3	51*	12	64	4	27	-2	2
CCOC(=O)C1C(c2cccs2)NC(=O)NC1(O)C(F)(F)F (stereo unspecified)	-1	-1	5	106	2	x	x	x
SMILES	b-catenin transl	STAT3 inh-1	STAT1 blocker	STAT3 activator	MT stabilizer	STAT3 inh-2	NFkB inh STAT3ct	STAT1 inh 2
Cc1nc2ccc(-c3nc4cc(N)ccc4o3)cc2[nH]1	3	55*	-18	55	3	15	-14	-63
O=C(c1cccs1)N1CCCc2ccccc21	3	-4	-3	106	5	x	x	x
COc1ccc(-c2cn(-c3ccc(OC)cc3)c3[n+]2-c2ccccc2CC3)cc1	-1	73*	29	37	4	79*	3	23*
O=C(c1cnccn1)N1CCc2c([nH]c3ccccc23)C1c1cccc(Cl)c1 (stereo unspecified)	8	-32	4	132	2	x	x	x
CCc1cccc(NC(=O)c2ccc3c(=O)n4c(nc3c2)CCCCC4)c1	2	x	x	x	x	x	x	x
CCOC(=O)c1c(C)[nH]c(C2=NNC(=Nc3ccc(OCC)cc3)SC2)c1C	0	60*	29	51	3	10	-9	-8
O=C(Nc1cccc(S(=O)(=O)Nc2ccccc2Cl)c1)c1ccc(Cl)nc1	-2	44*	24	66	2	50*	11	13
CNc1nc(N)nc(-c2cc(Cl)ccc2OC)n1	-2	-3	-1	107	6	x	x	x
O=S(=O)(NCc1c(Cl)cccc1Oc1ccccc1)c1ccc(F)cc1	-1	x	x	x	x	x	x	x
O=C(Nc1ccn(Cc2ccccc2F)n1)c1ccc(COc2ccc(Br)cc2)cc1	3	47*	-3	66	4	52*	8	-20
COc1ccc(Br)cc1S(=O)(=O)NCc1ccccc1	-2	12	19	88	5	x	x	x
O=S(=O)(c1ccc(OCC2CO2)cc1)c1ccc(OCC2CO2)cc1 (stereo unspecified)	0	0	-10	107	5	x	x	x
CS(=O)(=O)n1nc(-c2ccc(Cl)cc2)nc1N	-2	12	-6	92	2	x	x	x
CCOC(=S)SCC(=O)N1CCc2ccccc2C1C1C(=O)CCCC1=O (stereo unspecified)	0	-6	3	101	3	x	x	x
O=C(CN1CCOCC1)Nc1scc2c1c(=O)oc1ccccc12	1	x	x	x	x	x	x	x
O=C(Nc1ccc(Cc2ccncc2)cc1)c1ccc(S(=O)(=O)N2CCCC2)cc1	-3	68*	21	44	2	66*	15*	15
CCOc1ccc(OCc2cccc(C(=O)N3CCCC3)c2)cc1	x	53*	42*	57	4	17	17*	5
CCN1/C(=C/c2ccc3ccccc3[n+]2CC)C=Cc2ccccc21	x	92*	29	23	4	90*	52*	22*
Cc1ccc(OCC(=O)Nc2ccc3c4c(cccc24)CC3)c(C)c1	x	11	1	93	1	x	x	x
CC(=O)N(c1ccccc1)c1nc(/C=C/C(=O)Nc2c(C)cc(C)cc2C)cs1	1	-1	2	100	4	x	x	x
COc1ccc(C(=O)NC2=Nc3ccccc3N=C(C)C2c2ccccc2)cc1 (stereo unspecified)	1	x	x	x	x	x	x	x
Cc1cc(C)nc(N/N=C/c2c[nH]c3ccccc23)n1	4	-11	8	115	4	x	x	x
